Data taken from ChEMBL document CHEMBL3421608, “Discovery and optimization of a novel series of Dyrk1B kinase inhibitors to explore a MEK resistance hypothesis” (J Med Chem, 2015).
≈ marks a conversion by molar mass, not a printed value. Calls of active or inactive are those of the source. The calls are words filed in the database; no cut-off is given here.

Legend:
[1] = target: T1, Dual specificity tyrosine-phosphorylation-regulated kinase 1B (Homo sapiens, UniProt Q9Y463); experiment: Inhibition of recombinant Dyrk1B (unknown origin) using FITC-Asp-His-Thr-Gly-Phe-Leu-Thr-Glu-Tyr-Val-Ala-Thr-Arg-NH2 as substrate after 60 mins
[2] = target: T1, Dual specificity tyrosine-phosphorylation-regulated kinase 1B; experiment: Inhibition of human full length C-terminal c-Myc tagged Dyrk1B phosphorylation overexpressed in monkey COS1 cells after 5 hrs by ELISA; format: cell-based, COS-1
[3] = target: Insulin-like growth factor 1 receptor (Homo sapiens, UniProt P08069); experiment: Inhibition of human recombinant N-terminal His6-tagged IGF-1R using fluorescence substrate after 80 mins by caliper off-chip incubation mobility shift assay
[4] = target: Cyclin-dependent kinase 2 (Homo sapiens, UniProt P24941); experiment: Inhibition of human recombinant full length C-terminal His6-tagged CDK2 expressed in baculovirus infected Sf21 insect cells using fluorescence substrate after 60 mins by caliper off-chip incubation mobility shift assay
[5] = Intrinsic clearance in Wistar Han rat hepatocytes assessed per 10^6 cells; format: ADME, cell-based, Hepatocyte; settings: read-out: CLH
Procedure, shortened: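 Intrinsic clearance in Wistar Han rat hepatocytes, expressed as μL/min/1 × 10⁶ cells.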

[6] = Clearance in Wistar Han rat plasma at 2 umol/kg; format: ADME, cell-free
[7] = Oral bioavailability in Wistar Han rat at 3 umol/kg; format: ADME, organism-based; settings: in vivo
[8] = Aqueous solubility of the compound at pH 7.4; format: physicochemical; settings: buffer
[9] = target: Dual specificity tyrosine-phosphorylation-regulated kinase 1A (Homo sapiens) (UniProt Q13627); experiment: Inhibition of Dyrk1A (unknown origin) at 1 uM
Procedure, shortened: (§1)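 Kinase panel of 124 kinases; single test concentration of 1 μM.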

[10] = target: T2, Dual specificity tyrosine-phosphorylation-regulated kinase 2 (Homo sapiens) (UniProt Q92630); experiment: Inhibition of Dyrk2 (unknown origin) at 1 uM; procedure, shortened: as §1
T2 sequence (whole entry): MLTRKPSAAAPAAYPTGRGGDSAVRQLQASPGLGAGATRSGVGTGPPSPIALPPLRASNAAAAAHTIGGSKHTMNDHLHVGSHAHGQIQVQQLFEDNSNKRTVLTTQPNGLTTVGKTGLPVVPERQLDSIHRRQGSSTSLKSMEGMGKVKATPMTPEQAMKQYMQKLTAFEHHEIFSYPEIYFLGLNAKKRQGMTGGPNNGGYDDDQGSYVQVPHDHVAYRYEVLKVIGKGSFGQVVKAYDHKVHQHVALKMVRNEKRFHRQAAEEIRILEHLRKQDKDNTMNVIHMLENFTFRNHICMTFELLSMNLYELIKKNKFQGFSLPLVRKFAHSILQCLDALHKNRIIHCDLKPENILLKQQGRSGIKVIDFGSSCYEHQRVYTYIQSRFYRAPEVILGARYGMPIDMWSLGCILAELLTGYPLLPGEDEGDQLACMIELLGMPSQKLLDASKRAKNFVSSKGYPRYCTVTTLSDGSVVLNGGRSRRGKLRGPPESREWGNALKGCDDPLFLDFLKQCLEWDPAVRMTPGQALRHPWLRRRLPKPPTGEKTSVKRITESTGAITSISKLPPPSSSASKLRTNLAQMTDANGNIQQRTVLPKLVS

[11] = target: T3, Dual specificity tyrosine-phosphorylation-regulated kinase 3 (Homo sapiens) (UniProt O43781); experiment: Inhibition of Dyrk3 (unknown origin) at 1 uM; procedure, shortened: as §1
T3 sequence (whole entry): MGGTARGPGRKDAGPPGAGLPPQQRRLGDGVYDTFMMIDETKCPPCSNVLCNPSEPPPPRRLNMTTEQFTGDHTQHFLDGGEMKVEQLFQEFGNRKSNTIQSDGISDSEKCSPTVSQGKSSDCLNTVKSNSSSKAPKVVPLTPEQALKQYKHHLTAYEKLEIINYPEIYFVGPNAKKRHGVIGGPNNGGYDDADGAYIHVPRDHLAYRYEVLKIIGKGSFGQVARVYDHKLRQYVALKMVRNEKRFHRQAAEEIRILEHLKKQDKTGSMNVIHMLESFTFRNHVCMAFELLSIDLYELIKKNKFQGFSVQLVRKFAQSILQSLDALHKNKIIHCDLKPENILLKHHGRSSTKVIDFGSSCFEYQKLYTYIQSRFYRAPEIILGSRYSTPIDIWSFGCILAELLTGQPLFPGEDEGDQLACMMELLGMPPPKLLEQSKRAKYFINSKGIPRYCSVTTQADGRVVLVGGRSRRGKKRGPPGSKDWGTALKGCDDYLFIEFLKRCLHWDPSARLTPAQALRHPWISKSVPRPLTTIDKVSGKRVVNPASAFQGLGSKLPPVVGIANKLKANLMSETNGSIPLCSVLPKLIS

A-375 = experiment: Cytotoxicity against human A375 cells at 1.33 uM after 72 hrs by calcein green AM/propidium iodide staining-based assay in presence of AZD6244 relative to control; format: functional, cell-based
Procedure, shortened: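 A375 melanoma cells treated with AZD6244 with or without Dyrk1B inhibitor at 1.33 μM for 72 h. Viability by calcein green AM and propidium iodide staining; percentage of dead cells is mean and SEM of at least two separate experiments.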

[12] = Clearance in Wistar Han rat blood at 2 umol/kg; format: ADME, tissue-based; settings: whole blood
Homo sapiens = organism: Homo sapiens; experiment: Selectivity ratio of IC50 for human recombinant N-terminal His6-tagged IGF-1R to IC50 for recombinant Dyrk1B (unknown origin)
[13] = target: T4, Dual specificity tyrosine-phosphorylation-regulated kinase 2 (Homo sapiens, UniProt Q92630); experiment: Inhibition of GST-tagged Dyrk2 (unknown origin) expressed in Escherichia coli using [33P]ATP[gammaP]/DYRKtide as substrate after 5 mins by liquid scintillation counting analysis
T4 sequence (Q92630 whole entry): T2 sequence (whole entry)

[14] = target: T5, Dual specificity tyrosine-phosphorylation-regulated kinase 4 (Homo sapiens, UniProt Q9NR20); experiment: Inhibition of GST-tagged Dyrk4 (unknown origin) expressed in Escherichia coli using [33P]ATP[gammaP]/DYRKtide as substrate after 5 mins by liquid scintillation counting analysis
T5 sequence (Q9NR20 whole entry): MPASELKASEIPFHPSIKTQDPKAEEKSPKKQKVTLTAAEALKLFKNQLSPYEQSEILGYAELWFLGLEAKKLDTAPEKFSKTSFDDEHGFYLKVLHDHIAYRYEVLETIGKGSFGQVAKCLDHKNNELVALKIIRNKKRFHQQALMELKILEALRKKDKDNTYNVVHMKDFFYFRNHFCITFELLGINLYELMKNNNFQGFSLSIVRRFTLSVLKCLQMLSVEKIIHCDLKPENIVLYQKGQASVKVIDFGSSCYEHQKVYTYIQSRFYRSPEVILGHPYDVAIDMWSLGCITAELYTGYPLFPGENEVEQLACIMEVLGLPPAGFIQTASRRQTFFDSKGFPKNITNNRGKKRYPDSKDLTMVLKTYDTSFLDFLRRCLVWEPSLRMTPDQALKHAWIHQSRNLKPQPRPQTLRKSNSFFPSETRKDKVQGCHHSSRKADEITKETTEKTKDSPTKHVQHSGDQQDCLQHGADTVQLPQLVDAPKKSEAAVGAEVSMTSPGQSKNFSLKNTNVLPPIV

[15] = target: T6, Dual specificity protein kinase TTK (Homo sapiens, UniProt P33981); experiment: Inhibition of human wild-type TTK (514 to 795) expressed in insect sf9 cells
T6 sequence (P33981 whole entry): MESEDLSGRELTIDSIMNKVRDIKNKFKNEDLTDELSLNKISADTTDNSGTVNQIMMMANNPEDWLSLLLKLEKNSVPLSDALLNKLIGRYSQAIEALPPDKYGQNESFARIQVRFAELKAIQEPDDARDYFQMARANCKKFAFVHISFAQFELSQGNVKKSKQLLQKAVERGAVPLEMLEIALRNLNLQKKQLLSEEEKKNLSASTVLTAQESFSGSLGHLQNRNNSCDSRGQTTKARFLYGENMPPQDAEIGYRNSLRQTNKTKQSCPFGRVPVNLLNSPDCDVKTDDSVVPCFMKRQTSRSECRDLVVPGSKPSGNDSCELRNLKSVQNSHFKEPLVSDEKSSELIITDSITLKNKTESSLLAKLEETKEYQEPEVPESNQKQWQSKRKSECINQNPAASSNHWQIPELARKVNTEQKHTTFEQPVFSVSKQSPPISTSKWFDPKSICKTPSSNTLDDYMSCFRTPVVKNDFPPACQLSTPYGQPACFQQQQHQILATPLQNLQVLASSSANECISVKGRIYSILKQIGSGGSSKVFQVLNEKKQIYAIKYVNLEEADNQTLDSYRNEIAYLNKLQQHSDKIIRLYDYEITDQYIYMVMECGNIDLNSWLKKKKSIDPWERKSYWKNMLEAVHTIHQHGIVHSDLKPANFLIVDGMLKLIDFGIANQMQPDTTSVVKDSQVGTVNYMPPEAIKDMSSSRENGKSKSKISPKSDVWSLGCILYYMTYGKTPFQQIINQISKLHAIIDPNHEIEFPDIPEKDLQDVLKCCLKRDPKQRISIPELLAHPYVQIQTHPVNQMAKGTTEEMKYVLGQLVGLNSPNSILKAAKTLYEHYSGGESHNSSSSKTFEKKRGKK

T1 sequence (Q9Y463 whole entry): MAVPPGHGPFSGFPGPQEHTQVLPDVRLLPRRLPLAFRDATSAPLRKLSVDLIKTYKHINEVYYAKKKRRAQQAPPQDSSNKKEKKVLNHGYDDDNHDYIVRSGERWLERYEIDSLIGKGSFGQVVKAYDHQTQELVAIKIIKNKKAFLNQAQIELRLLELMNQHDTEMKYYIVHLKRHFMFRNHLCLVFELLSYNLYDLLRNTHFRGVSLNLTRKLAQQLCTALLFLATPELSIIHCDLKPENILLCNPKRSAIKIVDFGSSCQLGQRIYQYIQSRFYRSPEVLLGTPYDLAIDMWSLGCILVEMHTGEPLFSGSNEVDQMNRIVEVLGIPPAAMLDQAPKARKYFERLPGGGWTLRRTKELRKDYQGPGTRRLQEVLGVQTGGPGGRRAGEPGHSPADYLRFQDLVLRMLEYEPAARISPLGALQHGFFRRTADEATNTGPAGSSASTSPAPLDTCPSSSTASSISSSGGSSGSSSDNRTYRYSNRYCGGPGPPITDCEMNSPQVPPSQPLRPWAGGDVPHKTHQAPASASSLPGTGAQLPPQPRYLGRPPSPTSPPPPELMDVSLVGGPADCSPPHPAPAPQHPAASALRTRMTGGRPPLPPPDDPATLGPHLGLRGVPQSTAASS
Sequence of Insulin-like growth factor 1 receptor (P08069 31-736 limits assumed): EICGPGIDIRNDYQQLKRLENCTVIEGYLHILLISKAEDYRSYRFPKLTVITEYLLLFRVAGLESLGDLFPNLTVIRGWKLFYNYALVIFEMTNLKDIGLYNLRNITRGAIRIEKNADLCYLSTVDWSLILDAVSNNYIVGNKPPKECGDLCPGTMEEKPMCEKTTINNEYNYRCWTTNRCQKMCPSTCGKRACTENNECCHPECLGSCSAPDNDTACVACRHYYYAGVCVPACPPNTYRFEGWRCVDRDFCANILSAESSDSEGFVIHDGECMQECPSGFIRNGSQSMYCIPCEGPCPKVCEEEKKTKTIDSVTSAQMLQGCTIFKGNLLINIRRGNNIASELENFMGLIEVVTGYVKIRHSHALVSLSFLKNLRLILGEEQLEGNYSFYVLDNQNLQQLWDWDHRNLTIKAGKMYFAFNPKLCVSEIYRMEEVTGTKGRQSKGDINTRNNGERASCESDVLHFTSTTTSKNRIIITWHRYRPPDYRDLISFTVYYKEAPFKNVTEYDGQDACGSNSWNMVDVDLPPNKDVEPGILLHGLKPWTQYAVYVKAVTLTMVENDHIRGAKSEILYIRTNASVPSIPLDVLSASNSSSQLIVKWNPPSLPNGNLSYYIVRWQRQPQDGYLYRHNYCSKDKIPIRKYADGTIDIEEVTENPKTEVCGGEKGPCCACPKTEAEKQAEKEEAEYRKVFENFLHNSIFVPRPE
Sequence of Insulin-like growth factor 1 receptor (P08069 741-1367 limits assumed): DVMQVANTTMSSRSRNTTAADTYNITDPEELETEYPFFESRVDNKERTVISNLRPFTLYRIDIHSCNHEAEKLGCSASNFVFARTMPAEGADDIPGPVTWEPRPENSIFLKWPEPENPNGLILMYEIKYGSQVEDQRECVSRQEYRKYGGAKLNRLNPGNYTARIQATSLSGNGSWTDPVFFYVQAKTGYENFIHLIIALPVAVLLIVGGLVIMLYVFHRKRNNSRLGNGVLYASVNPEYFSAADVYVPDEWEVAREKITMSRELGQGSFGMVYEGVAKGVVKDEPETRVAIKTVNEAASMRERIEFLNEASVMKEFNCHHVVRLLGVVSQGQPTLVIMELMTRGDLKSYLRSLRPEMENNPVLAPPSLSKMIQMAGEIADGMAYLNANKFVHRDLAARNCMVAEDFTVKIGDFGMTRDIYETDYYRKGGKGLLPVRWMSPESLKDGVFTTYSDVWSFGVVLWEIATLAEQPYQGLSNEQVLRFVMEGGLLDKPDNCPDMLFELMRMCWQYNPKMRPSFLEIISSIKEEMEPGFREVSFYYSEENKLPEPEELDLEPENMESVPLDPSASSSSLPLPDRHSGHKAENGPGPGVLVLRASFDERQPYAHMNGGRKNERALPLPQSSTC

Row | SMILES | IC50 [1] [nM] | IC50 [2] [nM] | IC50 [3] [nM] | IC50 [4] [nM] | hepatocyte CLint [5] [µL/min/1e6 cells] | clearance [6] [mL/min/kg] | further results
1 | COc1cc(N2CCN(C(C)=O)CC2)ccc1Nc1cc(-c2cn(C)c3cnccc23)ncn1 | 34 | – | > 100000 | 14800 | 11 | 16 | bioavailability [7]: 5%; solubility [8]: 53 µM (≈ 24.2 µg/mL)
2 | Cc1nccc(-c2c[nH]c3cnccc23)n1 | 17 | 3070 | > 100000 | 38400 | – | – | –
3 | CN1CCN(c2ccc(Nc3cc(-c4c[nH]c5ccccc45)ncn3)cc2)CC1 | 85 | 9960 | 2410 | 33200 | 49 | – | clearance [12]: 42 mL/min/kg; bioavailability [7]: 13%; Ratio IC50 (Homo sapiens): 28
4 | CN1CCN(c2ccc(Nc3ncc(Cl)c(-c4c[nH]c5cnccc45)n3)cc2)CC1 | 25 | – | 30 | 20 | – | – | –
5 | CS(=O)(=O)c1ccc(-c2nccc(-c3c[nH]c4cnccc34)n2)cc1 | 21 | 898 | > 100000 | 16900 | 129 | – | bioavailability [7]: 0%
6 | COc1ccc2c(c1)[nH]c1c(C)nccc12 [HARMINE] | – | – | – | – | – | – | IC50 [13]: 2000 nM; IC50 [14]: 74000 nM
7 | O=C(NC1CCCC1)c1ccc(-c2nccc(-c3c[nH]c4cnccc34)n2)cc1 | 98 | – | 67700 | 45900 | 32 | – | –
8 | COc1cc(N2CCN(C(C)=O)CC2)ccc1Nc1cc(-c2c[nH]c3cnccc23)ncn1 | 16 | – | 40500 | 14100 | 9 | 239 | –
9 | COc1cc(OC2CCN(C)CC2)ccc1Nc1nccc(-c2c[nH]c3cnccc23)n1 | 140 | – | 3300 | – | – | – | IC50 [15]: 20 nM
10 | O=C(NC1CCCC1)c1ccc(-c2cc(-c3cc4c([nH]3)CCNC4=O)ccn2)cc1 | 43 | – | – | – | – | – | –

Continued, in another order:

Row | IC50 [1] [nM] | IC50 [2] [nM] | IC50 [3] [nM] | IC50 [4] [nM] | hepatocyte CLint [5] [µL/min/1e6 cells] | clearance [6] [mL/min/kg] | SMILES | further results
11 | 5 | 83 | 51 | 17400 | < 5 | 38 | COc1cc(N2CCN(C)CC2)ccc1Nc1nccc(-c2c[nH]c3c(C)nccc23)n1 | bioavailability [7]: 0%
12 | 4 | 85 | 1490 | 1820 | 21 | – | COc1cc(N2CCN(C)CC2)ccc1Nc1nccc(-c2c[nH]c3cnccc23)n1 | inhibition [9]: 90%; inhibition [10]: 92%; inhibition [11]: 83%
13 | 7 | 192 | 46900 | 5180 | – | – | C(=C\c1nccc(-c2c[nH]c3cnccc23)n1)/c1ccccc1 | Activity (A-375): inactive
14 | 4 | – | 72 | 10500 | 6 | – | COc1cc(N2CCN(C)CC2)ccc1Nc1nccc(-c2c[nH]c3cnc(C)cc23)n1 | –
15 | 7 | 194 | > 100000 | 56700 | – | – | Cc1nccc(-c2cn(Cc3ccccc3)c3cnccc23)n1 | Activity (A-375): inactive
16 | 14 | 2120 | > 29000 | > 100000 | 9 | 24 | Cc1nccc2c(-c3ccnc(-c4ccc(S(C)(=O)=O)cc4)n3)c[nH]c12 | bioavailability [7]: 4%
17 | 9 | – | 965 | 2000 | < 1 | 137 | COc1cc(N2CCN(C(C)=O)CC2)ccc1Nc1nccc(-c2c[nH]c3cnccc23)n1 | –
18 | 3 | 378 | 7990 | 314 | – | – | c1cc2c(-c3ccnc4[nH]ccc34)c[nH]c2cn1 | –
19 | 9 | 168 | 3170 | 13700 | 6 | 24 | COc1cc(N2CCN(C)CC2)ccc1Nc1nccc(-c2cn(C)c3c(C)nccc23)n1 | bioavailability [7]: 14%; solubility [8]: 4 µM (≈ 1.77 µg/mL)
20 | 2 | 453 | > 100000 | 577 | 13 | 179 | CN1CCN(c2ccc(Nc3cc(-c4c[nH]c5cnccc45)ncn3)cc2)CC1 | –
21 | 1 | 282 | 34100 | 12300 | 11 | 375 | COc1cc(N2CCN(C)CC2)ccc1Nc1cc(-c2c[nH]c3cnccc23)ncn1 | –
